Laboratory results: ChEMBL document CHEMBL4373708 (J Med Chem, 2019)

Tested on: not listed separately
Assay: Cmax in mouse at 5 mg/kg, ip by LC-MS analysis
Format: ADME, organism-based
Design: dose 5 mg/kg, route intraperitoneal
Conditions: in vivo
Outline: (§1)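 Single intraperitoneal or oral dose in mice at 5 mg/kg (vehicle: saline with 5% DMSO and 10% Kolliphor HS 15) or 10 mg/kg (vehicle: PBS with 5% DMSO and 20% (2-hydroxypropyl)-β-cyclodextrin). Blood taken by retroorbital puncture at set times, serum separated by centrifugation at 4000 g for 20 min at 24 °C, compound quantified by LC/MS.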

Cmax [µM]	SMILES
24.3	Cc1c(CC(=O)O)c(=O)oc2c(C)c(OCc3cccc(Br)c3)ccc12

Tested on: not listed separately
Assay: Time at which serum concentration stays above in vitro IC50 for inhibition of mouse slc26a3 expressed in FRT cells in mouse at 5 mg/kg, po or ip by LC-MS analysis
Format: organism-based
Conditions: in vivo
Outline: as §1

Time	SMILES
>= 24 hr	Cc1c(CC(=O)O)c(=O)oc2c(C)c(OCc3cccc(Br)c3)ccc12

Target: T1, Chloride anion exchanger (Mus musculus, UniProt Q9WVC8)
T1 sequence (Q9WVC8 whole entry): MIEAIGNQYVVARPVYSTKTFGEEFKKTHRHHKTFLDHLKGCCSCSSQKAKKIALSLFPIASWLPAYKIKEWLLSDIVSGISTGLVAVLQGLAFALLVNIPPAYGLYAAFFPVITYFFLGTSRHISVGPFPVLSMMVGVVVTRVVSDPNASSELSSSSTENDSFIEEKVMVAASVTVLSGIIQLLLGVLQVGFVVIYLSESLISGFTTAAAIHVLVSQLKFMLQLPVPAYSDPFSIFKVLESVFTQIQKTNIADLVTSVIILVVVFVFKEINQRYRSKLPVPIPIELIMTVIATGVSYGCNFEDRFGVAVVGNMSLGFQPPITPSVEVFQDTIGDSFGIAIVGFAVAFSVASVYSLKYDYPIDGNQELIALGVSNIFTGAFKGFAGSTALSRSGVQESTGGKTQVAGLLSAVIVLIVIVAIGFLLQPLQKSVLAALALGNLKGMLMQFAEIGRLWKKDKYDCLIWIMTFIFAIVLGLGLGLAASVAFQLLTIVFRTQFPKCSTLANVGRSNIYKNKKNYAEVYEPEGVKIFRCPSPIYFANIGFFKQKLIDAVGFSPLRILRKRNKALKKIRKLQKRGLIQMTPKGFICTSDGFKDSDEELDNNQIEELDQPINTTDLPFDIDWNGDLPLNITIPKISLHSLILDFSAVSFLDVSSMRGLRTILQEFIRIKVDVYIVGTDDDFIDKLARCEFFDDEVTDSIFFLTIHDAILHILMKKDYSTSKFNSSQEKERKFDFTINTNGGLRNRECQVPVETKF
Assay: Inhibition of mouse slc26a3 expressed in FRT cells co-expressing EYFP-H148Q/I152L/F46L assessed as reduction in protein-mediated chloride/iodide exchange preincubated for 10 mins followed by NaI-substituted PBS addition and measured by YFP-based fluorescence assay
Format: cell-based
Conditions: not given
Outline: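 Chloride/iodide exchange was assayed in FRT cells co-expressing murine slc26a3 and EYFP-H148Q/I152L/F46L. Cells in PBS received iodide-substituted PBS (NaCl replaced by 140 mM NaI), and the fluorescence quenching rate was measured. Concentration–inhibition data were fitted to a single-site model for IC50. Data are representative of 3 replicates.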

IC50 [µM]	SMILES
> 5	Cc1c(CC(=O)O)c(=O)oc2c(C)c(OCc3cccnc3)ccc12
> 5	Cc1c(CC(=O)O)c(=O)oc2c(C)c(OCc3ccncc3)ccc12
10	Cc1c(CC(=O)O)c(=O)oc2c(C)c(OCc3ccccc3Br)ccc12
> 5	Cc1c(CC(=O)O)c(=O)oc2c(C)c(OCc3ccc(Br)cc3)ccc12
0.5	Cc1cccc(COc2ccc3c(C)c(CC(=O)O)c(=O)oc3c2C)c1
> 5	Cc1c(CC(=O)O)c(=O)oc2c(C)c(OCc3ccc(I)cc3)ccc12
> 5	Cc1c(CC(=O)O)c(=O)oc2c(C)c(OCc3ccc(Cl)cc3)ccc12
> 5	Cc1c(CC(=O)O)c(=O)oc2c(C)c(OCc3ccccn3)ccc12
> 5	Cc1c(CC(=O)O)c(=O)oc2c(C)c(OCc3cccc(CO)n3)ccc12
18	Cc1c(CC(=O)O)c(=O)oc2c(C)c(OCc3ccccc3Cl)ccc12
0.9	Cc1c(CC(=O)O)c(=O)oc2c(C)c(OCc3cccc(F)c3)ccc12
1	Cc1c(CC(=O)O)c(=O)oc2c(C)c(OCc3cccc(Cl)c3)ccc12

Second part, the compound before the results:

SMILES	IC50 [µM]
Cc1c(CC(=O)O)c(=O)oc2c(C)c(OCCn3cccc3)ccc12	> 5
Cc1c(CCC(=O)O)c(=O)oc2c(C)c(OCc3cccc(Br)c3)ccc12	> 5
Cc1c(CC(=O)O)c(=O)oc2c(C)c(OS(=O)(=O)c3cccc(Cl)c3)ccc12	> 5
Cc1c(OCc2cccc(Br)c2)ccc2cc(C(=O)NO)c(=O)oc12	0.45
Cc1c(CC(=O)O)c(=O)oc2c(C)c(OCc3cc(F)cc(C(F)(F)F)c3)ccc12	0.06
Cc1c(CCC(=O)O)c(=O)oc2c(C)c(OCc3cccc(I)c3)ccc12	> 5
Cc1c(OCc2cccc(Br)c2)ccc2cc(C(=O)O)c(=O)oc12	> 5
CCCCOc1ccc2c(C)c(CC(=O)O)c(=O)oc2c1C	1.5
Cc1cccc(S(=O)(=O)Oc2ccc3c(C)c(CC(=O)O)c(=O)oc3c2C)c1	> 5
Cc1cc(C)cc(COc2ccc3c(C)c(CC(=O)O)c(=O)oc3c2C)c1	15
COCCOc1ccc2c(C)c(CC(=O)O)c(=O)oc2c1C	> 5
Cc1c(CC(N)=O)c(=O)oc2c(C)c(OCc3cccc(Br)c3)ccc12	3.3
Cc1c(CC(=O)O)c(=O)oc2c(C)c(OCCC(=O)O)ccc12	> 5
Cc1c(CC(=O)O)c(=O)oc2c(C)c(OCCc3cccc(C(F)(F)F)c3)ccc12	> 5
C=CCOc1ccc2c(C)c(CC(=O)O)c(=O)oc2c1C	> 5
Cc1c(OCc2cccc(I)c2)ccc2cc(C(=O)O)c(=O)oc12	> 5
Cc1c(OCc2cccc(Br)c2)ccc2cc(C(N)=O)c(=O)oc12	> 5
Cc1c(CC(=O)O)c(=O)oc2c(C)c(OCc3cc(C(F)(F)F)cc(C(F)(F)F)c3)ccc12	0.3
CCCOc1ccc2c(C)c(CC(=O)O)c(=O)oc2c1C	> 5
Cc1c(CC(=O)O)c(=O)oc2c(C)c(OCc3cccc(C(F)(F)F)n3)ccc12	> 5
CCCCCOc1ccc2c(C)c(CC(=O)O)c(=O)oc2c1C	1

Tested on: not listed separately
Assay: Cmax in mouse at 5 mg/kg, po by LC-MS analysis
Format: ADME, organism-based
Design: dose 5 mg/kg, route oral
Conditions: in vivo
Outline: as §1

Cmax [µM]	SMILES
9.4	Cc1c(CC(=O)O)c(=O)oc2c(C)c(OCc3cccc(Br)c3)ccc12

Tested on: not listed separately
Assay: AUC in mouse at 5 mg/kg, po by LC-MS analysis
Format: ADME, organism-based
Conditions: in vivo
Outline: as §1

AUC [µM·h]	SMILES
124	Cc1c(CC(=O)O)c(=O)oc2c(C)c(OCc3cccc(Br)c3)ccc12

Tested on: not listed separately
Assay: AUC in mouse at 5 mg/kg, ip by LC-MS analysis
Format: ADME, organism-based
Conditions: in vivo
Outline: as §1

AUC [µM·h]	SMILES
231	Cc1c(CC(=O)O)c(=O)oc2c(C)c(OCc3cccc(Br)c3)ccc12

Tested on: not listed separately
Assay: Tmax in mouse at 5 mg/kg, po by LC-MS analysis
Format: ADME, organism-based
Conditions: in vivo
Outline: as §1

Tmax [h]	SMILES
5.8	Cc1c(CC(=O)O)c(=O)oc2c(C)c(OCc3cccc(Br)c3)ccc12

Tested on: not listed separately
Assay: Tmax in mouse at 5 mg/kg, ip by LC-MS analysis
Format: ADME, organism-based
Conditions: in vivo
Outline: as §1

Tmax [h]	SMILES
1.5	Cc1c(CC(=O)O)c(=O)oc2c(C)c(OCc3cccc(Br)c3)ccc12
